Experimental data reported in ChEMBL document CHEMBL4819117, “Probing cytochrome P450 (CYP) bioactivation with chloromethylindoline bioprecursors derived from the duocarmycin family of compounds” (Bioorg Med Chem, 2021).
pIC50: −log10 of the molar value.

What was measured:
[1] = system: EJ; test: Antiproliferative activity against human EJ138 cells deficit in CYPs assessed as inhibition of cell growth after 96 hrs by MTT assay; type: functional, cell-based
How it was run: (§1)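 Cells kept as monolayers at 37 °C in 5% CO2: EJ-138 and RT112 in RPMI 1640 with 10% FBS, sodium pyruvate and 2 mM L-glutamine; CHO and CHO-1A1 in DMEM. Compounds were taken from DMSO stocks into medium over 0.001–100 μM, with final DMSO ≤0.1%. Exposure lasted 96 h, then MTT read-out. IC50 values are mean ± SD of at least three independent assays.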

[2] = system: RT-112; test: Antiproliferative activity against human RT112 cells proficient in CYP1A1 assessed as inhibition of cell growth after 96 hrs by MTT assay; type: functional, cell-based; conditions: RT-112, 96 h; how it was run: as §1
[3] = system: CHO; test: Antiproliferative activity against wild type chinese hamster CHO cells deficit in CYPs assessed as inhibition of cell growth after 96 hrs by MTT assay; type: functional, cell-based; conditions: Cricetulus griseus; how it was run: as §1
[4] = system: CHO; test: Antiproliferative activity against chinese hamster CHO cells transfected with CYP1A1 assessed as inhibition of cell growth after 96 hrs by MTT assay; type: functional, cell-based; conditions: Cricetulus griseus; how it was run: as §1
[5] = system: EJ; test: Antiproliferative activity against human EJ138 cells assessed as inhibition of cell growth preincubated for 1 hr with CYP null bactosomes measured after 96 hrs by MTT assay; type: functional, cell-based
How it was run: (§2)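 Compound (50 μM) incubated 1 h at 37 °C with 20 pmol CYP bactosomes (CYP null, 1A1, 1A2, 1B1 or 3A4) in 2 mM NADPH, 1 mM MgCl₂, Tris-HCl pH 7.4. Metabolites were extracted with acetonitrile, centrifuged, and the supernatant dried and taken up in DMSO. EJ138 cells were exposed 96 h and growth read by MTT assay.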

[6] = system: EJ; test: Antiproliferative activity against human EJ138 cells assessed as inhibition of cell growth preincubated for 1 hr with human CYP1A1 expressing bactosomes measured after 96 hrs by MTT assay; type: functional, cell-based; how it was run: as §2
[7] = system: EJ; test: Antiproliferative activity against human EJ138 cells assessed as inhibition of cell growth preincubated for 1 hr with human CYP1A2 expressing bactosomes measured after 96 hrs by MTT assay; type: functional, cell-based; how it was run: as §2
[8] = system: EJ; test: Antiproliferative activity against human EJ138 cells assessed as inhibition of cell growth preincubated for 1 hr with human CYP1B1 expressing bactosomes measured after 96 hrs by MTT assay; type: functional, cell-based; how it was run: as §2
[9] = system: EJ; test: Antiproliferative activity against human EJ138 cells assessed as inhibition of cell growth preincubated for 1 hr with human CYP3A4 expressing bactosomes measured after 96 hrs by MTT assay; type: functional, cell-based; how it was run: as §2
[10] = Drug metabolism in Wistar rat liver microsomes assessed as CYP-mediated metabolite M16 formation at 0.5 to 23.5 uM prewarmed for 5 mins followed by NADPH addition and measured after 30 mins by HPLC-fluorescence detector analysis; type: ADME; conditions: 35 min, dose 0.5-23.5 µM
[11] = system: Cytochrome P450; test: Drug metabolism in human liver microsomes assessed as CYP-mediated metabolite M16 formation at 0.5 to 23.5 uM prewarmed for 5 mins followed by NADPH addition and measured after 30 mins by HPLC-fluorescence detector analysis; type: ADME; conditions: 35 min, dose 0.5-23.5 µM
[12] = system: EJ; test: Potentiation factor, ratio of IC50 for antiproliferative activity against human EJ138 cells preincubated for 1 hr with CYP null bactosomes to IC50 for antiproliferative activity against human EJ138 cells preincubated for 1 hr with human CYP1A1 expressing bactosomes; type: functional
How it was run: (§3)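 Potentiation factor = IC₅₀ in EJ138 given control (CYP null) bactosome extract ÷ IC₅₀ with the named CYP isoform extract. Extracts came from 1 h, 37 °C incubations of 50 μM compound with 20 pmol bactosomes plus 2 mM NADPH, 1 mM MgCl₂, Tris-HCl pH 7.4. Cells were exposed 96 h and read by MTT.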

[13] = system: EJ; test: Potentiation factor, ratio of IC50 for antiproliferative activity against human EJ138 cells preincubated for 1 hr with CYP null bactosomes to IC50 for antiproliferative activity against human EJ138 cells preincubated for 1 hr with human CYP1A2 expressing bactosomes; type: functional; how it was run: as §3
[14] = system: EJ; test: Potentiation factor, ratio of IC50 for antiproliferative activity against human EJ138 cells preincubated for 1 hr with CYP null bactosomes to IC50 for antiproliferative activity against human EJ138 cells preincubated for 1 hr with human CYP1B1 expressing bactosomes; type: functional; how it was run: as §3
[15] = system: EJ; test: Potentiation factor, ratio of IC50 for antiproliferative activity against human EJ138 cells preincubated for 1 hr with CYP null bactosomes to IC50 for antiproliferative activity against human EJ138 cells preincubated for 1 hr with human CYP3A4 expressing bactosomes; type: functional; how it was run: as §3
[16] = biological target: T1, Cytochrome P450 1A1 (Homo sapiens, UniProt P04798); test: Drug metabolism assessed as human CYP1A1 expressed in bactosomes assessed as metabolite M2 with m/z 357.1 formation measured after 1 hr by LC-MS analysis; type: ADME; conditions: recombinant enzyme
T1 sequence (P04798 whole entry): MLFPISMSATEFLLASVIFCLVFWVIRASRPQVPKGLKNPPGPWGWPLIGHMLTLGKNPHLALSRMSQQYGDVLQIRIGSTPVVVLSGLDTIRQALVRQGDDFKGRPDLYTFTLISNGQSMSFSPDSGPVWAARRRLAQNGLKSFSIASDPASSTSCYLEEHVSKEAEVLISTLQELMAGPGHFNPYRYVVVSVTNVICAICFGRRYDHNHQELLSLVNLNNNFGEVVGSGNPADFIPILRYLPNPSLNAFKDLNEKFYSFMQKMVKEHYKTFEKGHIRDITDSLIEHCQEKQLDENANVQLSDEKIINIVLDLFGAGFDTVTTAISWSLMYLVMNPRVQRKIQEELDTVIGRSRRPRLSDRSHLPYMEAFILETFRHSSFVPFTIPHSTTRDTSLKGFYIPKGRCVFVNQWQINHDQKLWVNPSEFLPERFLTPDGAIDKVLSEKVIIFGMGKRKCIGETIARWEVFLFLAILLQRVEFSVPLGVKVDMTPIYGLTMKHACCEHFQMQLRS

[17] = biological target: T1, Cytochrome P450 1A1; test: Drug metabolism assessed as human CYP1A1 expressed in bactosomes assessed as metabolite M3 with m/z 339.1 formation measured after 1 hr by LC-MS analysis; type: ADME; conditions: recombinant enzyme
[18] = biological target: T1, Cytochrome P450 1A1; test: Drug metabolism assessed as human CYP1A1 expressed in bactosomes assessed as (3-(chloromethyl)-6-hydroxyindolin-1-yl)(5-methoxy-1H-indol-2-yl)methanone formation measured after 1 hr by LC-MS analysis; type: ADME; conditions: recombinant enzyme
[19] = biological target: T2, Cytochrome P450 1A2 (Homo sapiens, UniProt P05177); test: Drug metabolism assessed as human CYP1A2 expressed in bactosomes assessed as (3-(chloromethyl)-6-hydroxyindolin-1-yl)(5-methoxy-1H-indol-2-yl)methanone formation measured after 1 hr by LC-MS analysis; type: ADME; conditions: recombinant enzyme
T2 sequence (P05177 whole entry): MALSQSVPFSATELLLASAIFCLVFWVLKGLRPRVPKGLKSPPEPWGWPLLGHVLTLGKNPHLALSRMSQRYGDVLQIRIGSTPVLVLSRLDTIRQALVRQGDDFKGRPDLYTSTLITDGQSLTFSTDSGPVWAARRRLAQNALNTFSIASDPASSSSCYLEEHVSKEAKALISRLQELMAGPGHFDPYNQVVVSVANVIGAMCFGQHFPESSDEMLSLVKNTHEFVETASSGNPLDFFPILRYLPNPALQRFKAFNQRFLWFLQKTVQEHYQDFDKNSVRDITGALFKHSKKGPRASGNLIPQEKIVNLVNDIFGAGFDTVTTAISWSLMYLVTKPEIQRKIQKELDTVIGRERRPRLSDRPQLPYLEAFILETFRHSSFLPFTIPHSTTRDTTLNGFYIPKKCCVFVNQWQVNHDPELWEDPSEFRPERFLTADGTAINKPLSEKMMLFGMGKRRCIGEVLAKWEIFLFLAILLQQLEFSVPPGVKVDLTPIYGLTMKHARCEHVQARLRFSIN

[20] = biological target: T1, Cytochrome P450 1A1; test: Drug metabolism assessed as recombinant human CYP1A1-mediated metabolite M2 with m/z 357.1 formation at 50 uM incubated for 1 hr in presence of reconstituted protein system by LC-MS analysis; type: ADME; conditions: recombinant enzyme
How it was run: (§4)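 Substrate (50 μM) incubated at 37 °C with human recombinant CYP1A1 in a reconstituted system: NADPH cytochrome P450 reductase, freshly prepared DLPC (240 μM), 100 mM potassium phosphate pH 7.4. Reaction was started with NADPH (1 mM final) and aliquots quenched into dichloromethane over 60 min. Metabolites were profiled by HPLC with photodiode array and ESI⁺ quadrupole MS.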

[21] = biological target: T1, Cytochrome P450 1A1; test: Drug metabolism assessed as recombinant human CYP1A1-mediated metabolite M3 with m/z 339.1 formation at 50 uM incubated for 1 hr in presence of reconstituted protein system by LC-MS analysis; type: ADME; conditions: recombinant enzyme; how it was run: as §4
[22] = biological target: T1, Cytochrome P450 1A1; test: Drug metabolism assessed as recombinant human CYP1A1-mediated metabolite M4 with m/z 327.1 formation at 50 uM incubated for 1 hr in presence of reconstituted protein system by LC-MS analysis; type: ADME; conditions: recombinant enzyme; how it was run: as §4
[23] = biological target: T1, Cytochrome P450 1A1; test: Drug metabolism assessed as recombinant human CYP1A1-mediated metabolite M5 with m/z 355.1 formation at 50 uM incubated for 1 hr in presence of reconstituted protein system by LC-MS analysis; type: ADME; conditions: recombinant enzyme; how it was run: as §4
[24] = biological target: T1, Cytochrome P450 1A1; test: Drug metabolism assessed as recombinant human CYP1A1-mediated metabolite M6 with m/z 373.1 formation at 50 uM incubated for 1 hr in presence of reconstituted protein system by LC-MS analysis; type: ADME; conditions: recombinant enzyme; how it was run: as §4
[25] = Drug metabolism in Wistar rat liver microsomes assessed as CYP-mediated metabolite M22 formation at 0.5 to 23.5 uM prewarmed for 5 mins followed by NADPH addition and measured after 30 mins by HPLC-fluorescence detector analysis; type: ADME; conditions: 35 min, dose 0.5-23.5 µM
[26] = Drug metabolism in Wistar rat liver microsomes assessed as CYP-mediated metabolite M23 formation at 0.5 to 23.5 uM prewarmed for 5 mins followed by NADPH addition and measured after 30 mins by HPLC-fluorescence detector analysis; type: ADME; conditions: 35 min, dose 0.5-23.5 µM
[27] = system: Cytochrome P450; test: Drug metabolism in human liver microsomes assessed as CYP-mediated metabolite M22 formation at 0.5 to 23.5 uM prewarmed for 5 mins followed by NADPH addition and measured after 30 mins by HPLC-fluorescence detector analysis; type: ADME; conditions: 35 min, dose 0.5-23.5 µM
[28] = system: Cytochrome P450; test: Drug metabolism in human liver microsomes assessed as CYP-mediated metabolite M23 formation at 0.5 to 23.5 uM prewarmed for 5 mins followed by NADPH addition and measured after 30 mins by HPLC-fluorescence detector analysis; type: ADME; conditions: 35 min, dose 0.5-23.5 µM
[29] = Selectivity ratio of IC50 for antiproliferative activity against wild type chinese hamster CHO cells deficit in CYPs to IC50 for antiproliferative activity against chinese hamster CHO cells transfected with CYP1A1 by MTT assay; type: functional, Cricetulus griseus
How it was run: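 CHO wild-type and CYP1A1-transfected CHO cells were grown in DMEM at 37 °C, 5% CO₂. Compounds from DMSO stocks were tested at 0.001–100 μM, final DMSO ≤0.1%, for 96 h, then MTT. Ratio = CHOwt IC₅₀ / CHO1A1 IC₅₀; IC₅₀ values are mean ± SD of at least three independent assays.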

COc1ccc2[nH]c(C(=O)N3CC(CCl)c4ccccc43)cc2c1 (stereo not drawn)
pIC50 [1]: 4.82
pIC50 [2]: 5.09
pIC50 [3]: 4.94
pIC50 [4]: 5.92
pIC50 [5]: 4.76
pIC50 [6]: 5.60
pIC50 [7]: 5.72
pIC50 [8]: 4.87
pIC50 [9]: 4.70
Drug metabolism [10]: Metabolite_Detected
Drug metabolism [11]: Metabolite_Detected
Ratio IC50 [12]: 6.9
Ratio IC50 [13]: 9.1
Ratio IC50 [14]: 1.3
Ratio IC50 [15]: 0.9
Drug metabolism [16]: Metabolite_Detected
Drug metabolism [17]: Metabolite_Detected
Drug metabolism [18]: Metabolite_Notdetected
Drug metabolism [19]: Metabolite_Notdetected
Drug metabolism [20]: Metabolite_Detected
Drug metabolism [21]: Metabolite_Detected
Drug metabolism [22]: Metabolite_Detected
Drug metabolism [23]: Metabolite_Detected
Drug metabolism [24]: Metabolite_Detected
Drug metabolism [25]: Metabolite_Detected
Drug metabolism [26]: Metabolite_Detected
Drug metabolism [27]: Metabolite_Detected
Drug metabolism [28]: Metabolite_Detected
Ratio IC50 [29]: 10

CC(C)(C)OC(=O)N1CC(CCl)c2ccc(O)cc21 (stereo not drawn)
pIC50 [1]: 5.09
pIC50 [2]: 4.95
pIC50 [3]: 5.14
pIC50 [4]: 5.19
